The values that follow come from publication PMC7931394 (ACS Omega, 2021).

Type in all cases: physicochemical
The nature of data set [1]: Turbidity measurement of temperature-dependent coacervation. Put shortly:
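Peptides were dissolved in pure water at various concentrations. Turbidity at 400 nm was followed while the temperature was raised or lowered at 0.5 °C/min starting from 5 °C. Each concentration was run at least three times. Tt was taken as the temperature at which turbidity reached half its maximum.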

A short description of data set [2]: Logarithmic fit of Tt against molar peptide concentration. The settings on record: pure water. Put shortly:
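Tt for each peptide was obtained by turbidity at 400 nm in pure water at several concentrations, measured at least three times per concentration. Tt was plotted against the logarithm of molar peptide concentration and fitted as a logarithmic function. C37 was obtained by logarithmic extrapolation to Tt = 37 °C. The concentration needed at 50 °C was computed from formula (1).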

Data set [3] in a line: Scanning electron microscopy of aggregates. The settings on record: 0.10 mg/mL aqueous solution incubated at 50 °C for 3 h (Figure S6). Put shortly: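 Peptide in water at 0.1 mg/mL was incubated at 50 °C for 3 h, dropped on a cover glass and air-dried at 50 °C. The residue was rinsed gently three times with distilled water and air-dried again. Samples were platinum sputter-coated (5 nm) and imaged at 5.00 kV at 500× and 2000× magnification.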

Peptide text beside a SMILES is read from it.

Consider `CC(C)[C@H](NC(=O)CNC(=O)[C@@H]1CCCN1C(=O)[C@H](Cc1ccccc1)NC(=O)CNC(=O)[C@@H](NC(=O)CNC(=O)[C@@H]1CCCN1C(=O)[C@H](Cc1ccccc1)NC(=O)CNC(=O)[C@@H](NC(=O)CNC(=O)[C@@H]1CCCN1C(=O)[C@@H](N)Cc1ccccc1)C(C)C)C(C)C)C(=O)NCC(N)=O` [F3, H-(FPGVG)3-NH2] (H-FPGVGFPGVGFPGVG-NH2), for which the “coacervation (turbidity change on heating)” value in data set [1] (peptide 20–50 mg/mL in pure water, turbidity at 400 nm (Figure S2)) is recorded as “no coacervation”.

Turning to `CC(C)[C@H](NC(=O)CNC(=O)[C@@H]1CCCN1C(=O)[C@H](Cc1ccccc1)NC(=O)CNC(=O)[C@@H](NC(=O)CNC(=O)[C@@H]1CCCN1C(=O)[C@H](Cc1ccccc1)NC(=O)CNC(=O)[C@@H](NC(=O)CNC(=O)[C@@H]1CCCN1C(=O)[C@H](Cc1ccccc1)NC(=O)CNC(=O)[C@@H](NC(=O)CNC(=O)[C@@H]1CCCN1C(=O)[C@H](Cc1ccccc1)NC(=O)CNC(=O)[C@@H](NC(=O)CNC(=O)[C@@H]1CCCN1C(=O)[C@@H](N)Cc1ccccc1)C(C)C)C(C)C)C(C)C)C(C)C)C(=O)NCC(N)=O` [F5, H-(FPGVG)5-NH2] (H-FPGVGFPGVGFPGVGFPGVGFPGVG-NH2), the “concentration required to show coacervation at 50 °C” value in data set [2] (calculated with formula (1)) is “at least 8.09 mM”. For the same compound, the “C37 (peptide concentration to attain Tt at 37 °C)” value in data set [2] (logarithmic extrapolation of the Tt vs peptide concentration graph) is recorded as 11.7 mM. Also, the “peptide concentration at which coacervation is exhibited / required” value in data set [1] (pure water, turbidity at 400 nm, 0.5 °C/min from 5 °C) is reported as “at least 20 mg/mL”. Besides, the “morphology by SEM” value in data set [3] is listed as “spherical structures were not formed”.
